Data from ChEMBL document CHEMBL4350958, “Rational Design of Short Peptide Variants by Using Kunitzin-RE, an Amphibian-Derived Bioactivity Peptide, for Acquired Potent Broad-Spectrum Antimicrobial and Improved Therapeutic Potential of Commensalism Coinfection of Pathogens” (J Med Chem, 2019).
In brackets after ≈: the same amount, converted by molar mass.

Columns and labels:
[1] = system: Candida albicans; experiment: Antifungal activity against Candida albicans cgmcc2.2086 measured after 48 hrs in presence of KCl by broth microdilution method; assay type: functional
[2] = Therapeutic index, ratio of MHC10 for hemolytic activity in human RBC to MIC95 against Staphylococcus aureus ATCC 25923; assay type: toxicity; settings: human red blood cells (erythrocytes), read-out: TI
In short: (§1)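 Therapeutic index = MHC divided by MIC. MHC is the lowest concentration giving >10% lysis of human RBC (1 h, 37 °C, 1-128 µM, A576). MIC is 95% growth inhibition by broth microdilution: bacteria in MHB 24 h at 37 °C; Candida in MOPS-buffered RPMI 1640 at (0.5–1) × 10^3 CFU mL−1, 48 h at 28 °C.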

[3] = system: Staphylococcus aureus; experiment: Antibacterial activity against Staphylococcus aureus ATCC 29213 measured after 18 to 24 hrs in presence of NaCl; assay type: functional
[4] = system: Escherichia coli; experiment: Antibacterial activity against Escherichia coli UB1005 measured after 24 hrs; assay type: functional
In short: (§2)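 Broth microdilution adapted from NCCLS. Mid-log bacteria were diluted in MHB to a final (0.5–1) × 10^5 CFU mL−1. Peptides were serially diluted in 0.2% BSA and mixed with an equal volume of cells. After 24 h at 37 °C, MIC was read at A492 as the lowest concentration inhibiting 95% of growth. At least three independent experiments, each with three technical replicates.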

[5] = system: Escherichia coli; experiment: Antibacterial activity against Escherichia coli ATCC 25922 measured after 18 to 24 hrs in presence of CaCl2; assay type: functional
[6] = system: Staphylococcus epidermidis; experiment: Antibacterial activity against Staphylococcus epidermidis ATCC 12228 measured after 24 hrs; assay type: functional; in short: as §2
[7] = system: Staphylococcus aureus; experiment: Antibacterial activity against Staphylococcus aureus ATCC 29213 measured after 18 to 24 hrs in presence of CaCl2; assay type: functional
[8] = system: Staphylococcus aureus; experiment: Bactericidal activity against methicillin-resistant Staphylococcus aureus ATCC 43300 incubated for 24 hrs followed by replating on agar plate and measured after overnight incubation; assay type: functional; settings: for MBC: ATCC 43300, 24 h, read-out: MBC>99.9
In short: (§3)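 After the 24 h, 37 °C MHB microdilution MIC assay, 50 μL from each well was plated on agar and incubated overnight. MBC taken as lowest peptide concentration killing >99.9% of cells. At least three independent experiments, each with three technical replicates.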

[9] = system: Candida albicans; experiment: Antifungal activity against Candida albicans cgmcc2.2086 measured after 48 hrs in presence of FeCl by broth microdilution method; assay type: functional
[10] = system: Staphylococcus aureus; experiment: Antibacterial activity against Staphylococcus aureus ATCC 29213 measured after 24 hrs; assay type: functional
In short: (§4)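 Broth microdilution modified from NCCLS. Mid-log bacteria at (0.5–1) × 10^5 CFU mL−1 in MHB, mixed with peptides serially diluted in 0.2% BSA. Incubated 24 h at 37 °C, read at A492. MIC taken as lowest concentration giving 95% growth inhibition. At least three independent experiments, each with three technical replicates.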

[11] = system: Candida albicans; experiment: Antifungal activity against Candida albicans cgmcc2.2086 measured after 48 hrs in presence of MgCl by broth microdilution method; assay type: functional
[12] = system: Staphylococcus epidermidis; experiment: Bactericidal activity against Staphylococcus epidermidis ATCC 12228 incubated for 24 hrs followed by replating on agar plate and measured after overnight incubation; assay type: functional; settings: for MBC: ATCC 12228, 24 h, read-out: MBC>99.9
In short: (§5)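 Mid-log bacteria diluted in MHB to (0.5–1) × 10^5 CFU/mL and mixed 1:1 with peptide serially diluted in 0.2% BSA. After 24 h at 37 °C, 50 μL of each mixture was plated on agar and incubated overnight. MBC taken as the lowest concentration killing >99.9% of cells. At least three independent experiments, each with three technical replicates.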

[13] = Bactericidal activity against Salmonella pullorum ATCC 7913 incubated for 24 hrs followed by replating on agar plate and measured after overnight incubation; assay type: functional, Salmonella enterica subsp. enterica serovar Pullorum; settings: Salmonella enterica, ATCC 7913, 24 h; read-out: MBC>99.9; in short: as §5
[14] = Therapeutic index, ratio of MHC10 for hemolytic activity in human RBC to MIC95 against Candida tropicalis cgmcc2.1975; assay type: toxicity; settings: human red blood cells (erythrocytes), read-out: TI; in short: as §1
[15] = system: Staphylococcus aureus; experiment: Antibacterial activity against Staphylococcus aureus ATCC 25923 measured after 24 hrs; assay type: functional; in short: as §4
[16] = system: Candida albicans; experiment: Antifungal activity against Candida albicans cgmcc2.2086 measured after 48 hrs in presence of NH4Cl by broth microdilution method; assay type: functional
[17] = Therapeutic index, ratio of MHC10 for hemolytic activity in human RBC to MIC95 against Staphylococcus aureus ATCC 29213; assay type: toxicity; settings: human red blood cells (erythrocytes), read-out: TI; in short: as §1
[18] = system: Escherichia coli; experiment: Antibacterial activity against Escherichia coli ATCC 25922 measured after 18 to 24 hrs in presence of NaCl; assay type: functional
[19] = system: Escherichia coli; experiment: Antibacterial activity against Escherichia coli 078 measured after 24 hrs; assay type: functional; in short: as §2
[20] = system: Salmonella typhimurium; experiment: Antibacterial activity against Salmonella typhimurium ATCC 14028 measured after 24 hrs; assay type: functional, Salmonella enterica subsp. enterica serovar Typhimurium; in short: as §2
[21] = system: Escherichia coli; experiment: Antibacterial activity against Escherichia coli K99 measured after 24 hrs; assay type: functional; in short: as §2
[22] = system: Pseudomonas aeruginosa; experiment: Bactericidal activity against Pseudomonas aeruginosa ATCC 27853 incubated for 24 hrs followed by replating on agar plate and measured after overnight incubation; assay type: functional; settings: for MBC: ATCC 27853, 24 h, read-out: MBC>99.9; in short: as §5
[23] = system: Staphylococcus aureus; experiment: Bactericidal activity against Staphylococcus aureus ATCC 25923 incubated for 24 hrs followed by replating on agar plate and measured after overnight incubation; assay type: functional; settings: for MBC: ATCC 25923, 24 h, read-out: MBC>99.9; in short: as §3
[24] = Therapeutic index, ratio of MHC10 for hemolytic activity in human RBC to MIC95 against methicillin-resistant Staphylococcus aureus ATCC 43300; assay type: toxicity; settings: human red blood cells (erythrocytes), read-out: TI; in short: as §1
[25] = Therapeutic index, ratio of MHC10 for hemolytic activity in human RBC to MIC95 against Candida parapsilosis cgmcc2.3989; assay type: toxicity; settings: human red blood cells (erythrocytes), read-out: TI; in short: as §1
[26] = system: Escherichia coli; experiment: Antibacterial activity against Escherichia coli ATCC 25922 measured after 18 to 24 hrs in presence of MgCl2; assay type: functional
[27] = system: Candida albicans; experiment: Antifungal activity against Candida albicans cgmcc2.2086 measured after 48 hrs by broth microdilution method; assay type: functional
In short: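 Modified CLSI M27-A2 microdilution. Yeast colonies were diluted in MOPS-buffered RPMI 1640 to a final (0.5–1) × 10^3 CFU mL−1 and mixed with an equal volume of peptide serially diluted in 0.2% BSA. After 48 h at 28 °C, MIC was read at A492 as the lowest concentration inhibiting 95% of growth. At least three independent experiments, each with three technical replicates.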

[28] = system: Escherichia coli; experiment: Antibacterial activity against Escherichia coli ATCC 25922 measured after 24 hrs; assay type: functional; in short: as §2
[29] = system: Staphylococcus aureus; experiment: Antibacterial activity against Staphylococcus aureus ATCC 29213 measured after 18 to 24 hrs in presence of FeCl3; assay type: functional
[30] = system: Pseudomonas aeruginosa; experiment: Antibacterial activity against Pseudomonas aeruginosa ATCC 27853 measured after 24 hrs; assay type: functional; in short: as §2
[31] = system: Escherichia coli; experiment: Antibacterial activity against Escherichia coli ATCC 25922 measured after 18 to 24 hrs in presence of FeCl3; assay type: functional
[32] = Salmonella enterica, ATCC 14028, 24 h

Compound	MIC95 ([1]; cgmcc2.2086, 48 h)	MIC95 [3]	MIC95 ([4]; UB1005, 24 h)	MIC95 [5]	MIC95 ([6]; ATCC 12228, 24 h)	MIC95 [7]	MBC [8]	MIC95 ([9]; cgmcc2.2086, 48 h)	MIC95 ([10]; ATCC 29213, 24 h)	MIC95 ([11]; cgmcc2.2086, 48 h)	MBC [12]	MBC [13]	MIC95 ([15]; ATCC 25923, 24 h)	MIC95 ([16]; cgmcc2.2086, 48 h)	MIC95 [18]	MIC95 ([19]; Escherichia coli, 078, 24 h)	MIC95 [20, 32]	MIC95 [26]	MIC95 [29]	MIC95 [31]	also measured
CC[C@H](C)[C@H](NC(=O)CN)C(=O)NCC(=O)N[C@@H](C)C(=O)N[C@H](C(=O)N[C@@H](CC(C)C)C(=O)N[C@@H](CCCCN)C(=O)N[C@H](C(=O)N[C@@H](CC(C)C)C(=O)N[C@H](C(=O)N[C@H](C(=O)NCC(=O)N[C@@H](CC(C)C)C(=O)N1CCC[C@H]1C(=O)N[C@@H](C)C(=O)N[C@@H](CC(C)C)C(=O)N[C@H](C(=O)N[C@@H](CO)C(=O)N[C@@H](Cc1c[nH]c2ccccc12)C(=O)N[C@H](C(=O)N[C@@H](CCCCN)C(=O)N[C@@H](CCCNC(=N)N)C(=O)N[C@@H](CCCCN)C(=O)N[C@@H](CCCNC(=N)N)C(=O)N[C@@H](CCC(N)=O)C(=O)N[C@@H](CCC(N)=O)C(N)=O)[C@@H](C)CC)[C@@H](C)CC)[C@@H](C)O)[C@@H](C)O)C(C)C)C(C)C [MELITTIN]	4 µM	8 µM	2 µM (≈ 5.69 µg/mL)	8 µM	2 µM (≈ 5.69 µg/mL)	8 µM	4 µM (≈ 11.4 µg/mL)	4 µM	4 µM (≈ 11.4 µg/mL)	4 µM	4 µM (≈ 11.4 µg/mL)	2 µM (≈ 5.69 µg/mL)	8 µM (≈ 22.8 µg/mL)	4 µM	4 µM	2 µM (≈ 5.69 µg/mL)	2 µM (≈ 5.69 µg/mL)	4 µM	4 µM	2 µM	selectivity ratio [2]: 0.35; selectivity ratio [14]: 0.32; selectivity ratio [17]: 0.35; MIC95 ([21]; K99, 24 h): 2 µM (≈ 5.69 µg/mL); MBC [22]: 4 µM (≈ 11.4 µg/mL); MBC [23]: 8 µM (≈ 22.8 µg/mL); selectivity ratio [24]: 0.35; selectivity ratio [25]: 0.32; MIC95 ([27]; cgmcc2.2086, 48 h): 4 µM (≈ 11.4 µg/mL); MIC95 ([28]; ATCC 25922, 24 h): 2 µM (≈ 5.69 µg/mL); MIC95 ([30]; ATCC 27853, 24 h): 2 µM (≈ 5.69 µg/mL)
GENTAMICIN		2 µM		1 µM		4 µM									4 µM			1 µM	1 µM	1 µM	MIC95 [1]: > 128 µM; MIC95 [4]: 0.5 µM; MIC95 [6]: 1 µM; MBC>99.9 [8]: 16 µM; MIC95 [9]: > 128 µM; MIC95 [10]: 1 µM; MIC95 [11]: > 128 µM; MBC>99.9 [12]: 2 µM; MIC95 [15]: 1 µM; MIC95 [16]: > 128 µM; MIC95 [19]: 0.5 µM; MIC95 ([20]; Salmonella enterica subsp. enterica serovar Typhimurium): 2 µM; MIC95 [21]: 0.5 µM; MBC>99.9 [22]: 1 µM; MBC>99.9 [23]: 1 µM; MIC95 [27]: > 128 µM; MIC95 [28]: 1 µM; MIC95 [30]: 1 µM
CC(C)(O/N=C(\C(=O)N[C@@H]1C(=O)N2C(C(=O)[O-])=C(C[n+]3ccccc3)CS[C@H]12)c1csc(N)n1)C(=O)O [CEFTAZIDIME]	> 128 µM	16 µM	1 µM (≈ 0.547 µg/mL)	2 µM	16 µM (≈ 8.75 µg/mL)	32 µM	32 µM (≈ 17.5 µg/mL)	> 128 µM	16 µM (≈ 8.75 µg/mL)	> 128 µM	32 µM (≈ 17.5 µg/mL)	2 µM (≈ 1.09 µg/mL)	16 µM (≈ 8.75 µg/mL)	> 128 µM	4 µM	0.5 µM (≈ 0.273 µg/mL)	1 µM (≈ 0.547 µg/mL)	2 µM	16 µM	2 µM	MIC95 ([21]; K99, 24 h): 0.5 µM (≈ 0.273 µg/mL); MBC [22]: 4 µM (≈ 2.19 µg/mL); MBC [23]: 32 µM (≈ 17.5 µg/mL); MIC95 ([27]; cgmcc2.2086, 48 h): > 128 µM; MIC95 ([28]; ATCC 25922, 24 h): 2 µM (≈ 1.09 µg/mL); MIC95 ([30]; ATCC 27853, 24 h): 2 µM (≈ 1.09 µg/mL)
H-AARIILRRRFR-NH2	128 µM	128 µM	16 µM	128 µM	16 µM	128 µM	64 µM	> 128 µM	16 µM	> 128 µM	32 µM	32 µM	32 µM	> 128 µM	128 µM	16 µM	32 µM	64 µM	16 µM	32 µM	selectivity ratio [2]: 13.4; selectivity ratio [14]: 3.17; selectivity ratio [17]: 13.4; MIC95 ([21]; K99, 24 h): 8 µM; MBC [23]: 64 µM; selectivity ratio [24]: 13.4; selectivity ratio [25]: 3.17; MIC95 ([27]; cgmcc2.2086, 48 h): 128 µM; MIC95 ([28]; ATCC 25922, 24 h): 8 µM; MIC95 ([30]; ATCC 27853, 24 h): > 128 µM
